Hits are enriched below; roughly 2.5% of the tested compounds scored in any of these assays.
SENP6 inh: SENP6 protease inhibition; Q9GZR1; Recombinant SENP6 catalytic domain, aminoluciferin luminescence; inhibition, % at 10 µM; hit rate 1.8% among 330,000; AID 2599;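 active means inhibition above about 50% at the single tested dose, limit read from the data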;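 further: plate controls were DMSO wells with enzyme for no effect and DMSO wells lacking enzyme for full effect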
Target sequence (Q9GZR1 628-1112 limits assumed): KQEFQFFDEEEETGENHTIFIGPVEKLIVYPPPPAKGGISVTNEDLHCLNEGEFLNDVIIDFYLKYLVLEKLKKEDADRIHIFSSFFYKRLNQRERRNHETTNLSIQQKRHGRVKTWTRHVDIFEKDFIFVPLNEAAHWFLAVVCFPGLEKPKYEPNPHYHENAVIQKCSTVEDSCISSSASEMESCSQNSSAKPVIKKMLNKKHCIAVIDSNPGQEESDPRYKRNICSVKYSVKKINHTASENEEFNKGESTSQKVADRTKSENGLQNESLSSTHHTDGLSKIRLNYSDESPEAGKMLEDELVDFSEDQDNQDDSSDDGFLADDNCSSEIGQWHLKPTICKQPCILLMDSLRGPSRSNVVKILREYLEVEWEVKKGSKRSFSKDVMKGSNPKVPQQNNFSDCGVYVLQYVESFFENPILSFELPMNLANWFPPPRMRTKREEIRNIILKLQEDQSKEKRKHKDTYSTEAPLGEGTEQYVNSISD
SENP8 block-1: SENP8 protease inhibition; Q96LD8; purified SENP8, Z-RLRGG-aminoluciferin cleavage, luminescence; inhibition, % at 10 µM; hit rate 1.2% among 330,000; in the data active means inhibition above about 50%
SENP1 FRET inh: blocks the human SENP1 SUMO protease catalytic domain. hit rate 0.21% among 360,000. AID 624204. recombinant SENP1 catalytic domain, CyPet-SUMO1-YPet FRET cleavage. inhibition, % at 10 µM;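 active means inhibition at least 30% at 10 µM, raw YFP signal under a set limit, fluorescence ratio 0.5 to 1.5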;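 further: 0% = enzyme with DMSO and 100% = no enzyme wells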
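Test system: recombinant human SENP1 catalytic domain, His6-tagged / Medium: pH 8 Tris buffer with EDTA, NaCl, BME, BSA, NP40, catalase / Also added: SUMO1 FRET substrate flanked by Cypet and Ypet, 25 nM / Times: 50 min reaction at room temperature / Signal: FRET, CFP and YFP emission / Control set: no-enzyme low control and enzyme-plus-DMSO high control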
SENP7 block: SENP7 protease inhibition. Q9BQF6. hit rate 1.5% among 330,000. recombinant SENP7, Z-RLRGG-aminoluciferin luminescence, 40 min. inhibition, % at 5 µM;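 active means inhibition above about 50% at the single test dose, limit read from the data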;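 further: plate controls were DMSO with enzyme for no effect and no enzyme buffer wells for full effect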
SENP8 block-2: inhibitors of human SENP8 protease. recombinant SENP8, Nedd8 substrate fluorescence. hit rate 0.64% among 360,000. AID 602440. inhibition, % at 20 µM. Q96LD8; in the data active means inhibition mostly above about 40%, no sharp cut-off; inactive means mostly below about 27%
SENP8 confirm: human SENP8 inhibition, confirmed | shares compounds with SENP7 block | Recombinant SENP8, Z-RLRGG-aminoluciferin luminescence, 60 min | inhibition, % at 12.5 µM | hit rate 40% among 6,200 | AID 488912;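 active means mean inhibition across replicates above about 50%, limit read from the data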
SENP6 confirm: confirmation of human SENP6 protease inhibitors; shares compounds with SENP7 block; recombinant SENP6, Z-RLRGG-aminoluciferin luminescence; inhibition, % at 12.5 µM; hit rate 58% among 6,200
SENP7 conf: confirmation of human SENP7 protease inhibitors | hit rate 69% among 6,200 | shares compounds with SENP7 block | recombinant SENP7, Z-RLRGG-aminoluciferin luminescence, 40 min | inhibition, % at 12.5 µM | AID 488917
Casp3 SENP sel: selectivity test for SENP inhibitors: human caspase-3 inhibition; hit rate 60% among 6,200; AID 488918; shares compounds with SENP7 block; inhibition, % at 12.5 µM; purified caspase-3, Z-DEVD-aminoluciferin luminescence, 60 min;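 active means mean inhibition above about 50%, limit read from the data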;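 further: plate controls were enzyme with DMSO for no effect and wells without caspase-3 for full effect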
Luc interf: interferes with luciferase luminescence in SENP counter-screen; shares compounds with SENP7 block; Pre-incubated SENP8/Z-RLRGG-aminoluciferin, luciferase luminescence interference; inhibition, % at 12.5 µM; hit rate 39% among 6,200; AID 488919;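 active means mean inhibition above about 50% when retested at one dose, limit read from the data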;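 further: plate controls were DMSO wells with completed reaction for no effect and substrate without enzyme for full effect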
Numbers without * were called inactive; · = no result shown.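 How the source made its calls, unless noted: active means mean inhibition above about 50% in the one-dose retest (limit read from the data); inactive means the rest.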

SMILES | SENP6 inh | SENP8 block-1 | SENP1 FRET inh | SENP7 block | SENP8 block-2 | SENP8 confirm | SENP6 confirm | SENP7 conf | Casp3 SENP sel | Luc interf
CCCC(=O)N1CCC1(C)C(=O)Nc1ccc2nccnc2c1 (centres undefined) | · | · | 0 | · | -486 | · | · | · | · | ·
Cc1ccc(C)c(N=Nc2nc3ccccc3n2C)c1 | 79* | 65* | 4 | 87* | 21 | 90* | 84* | 100* | 63* | 94*
COc1ccccc1-c1nnc(-c2ccc(C)cc2)o1 | 55* | 30 | 0 | 55* | -40 | 50* | 48 | 74* | 54* | 56*
O=c1ccn2c(n1)SC(c1ccccc1)C2 (centres undefined) | · | · | 0 | · | 20 | · | · | · | · | ·
Cn1ccnc1SCC(=O)c1ccc(O)cc1 | 55* | 26 | 1 | 40 | 18 | 21 | 16 | 67* | 80* | 52*
CCOc1ccc(N=C(C)C2=C(O)c3ccccc3C2=O)cc1 | 85* | 78* | 0 | 84* | 30 | 29 | 32 | 46 | 31 | 12
O=C(c1ccccc1)c1cccc(C(=O)c2ccccc2)c1 | -2 | -13 | 0 | -4 | 8 | · | · | · | · | ·
COc1ccc(Cl)cc1NC(=O)c1[nH]nc(OC)c1[N+](=O)[O-] | -12 | -13 | -1 | -5 | 30 | · | · | · | · | ·
COc1ccc2c(c1)C(=O)c1ccccc1CO2 | 56* | 23 | 0 | -5 | -11 | 70* | 74* | 91* | 67* | 67*
O=C(Nc1nc2ccccc2[nH]1)c1ccccc1OC(F)F | 91* | 84* | 1 | 91* | -250 | 87* | 88* | 100* | 95* | 90*
Cc1ccc(C(=O)OCC(=O)c2cc(C)n(CC3CCCO3)c2C)cc1 (centres undefined) | -27 | 10 | 0 | 11 | 14 | · | · | · | · | ·
O=C(O)c1ccc(COc2ccc(Cl)cc2)o1 | 79* | 80* | -1 | 82* | 16 | 91* | 90* | 97* | 32 | 89*
CCCCN(C(=O)c1ccc(N2CCCC2=O)cc1)c1c(N)n(CCC)c(=O)[nH]c1=O | -9 | -12 | 1 | -2 | 3 | · | · | · | · | ·
CC1=NN(C(N)=S)C(=O)C1N=Nc1ccc(F)cc1 (centres undefined) | 88* | 79* | 3 | 80* | 18 | 32 | 38 | 40 | 54* | 5
CCc1ccc2c(c1)c1nc(C)sc1n2CC(=O)OC | 6 | 6 | -1 | 3 | 13 | · | · | · | · | ·
Cc1cccc(S(=O)(=O)NC(=O)C2(C)CCN2C(=O)c2ccccc2)c1 (centres undefined) | · | · | 2 | · | 18 | · | · | · | · | ·
Clc1ccc2nc(-c3ccccc3)cn2c1 | 95* | 92* | 0 | 97* | -147 | 4 | 86* | 99* | 91* | 33
COCCCN1C(=O)C(CC(=O)NCCCN(C)C)CC(C(=O)N(C(C)C)C(C)C)=C1C (centres undefined) | · | · | 0 | · | 8 | · | · | · | · | ·
O=C(O)c1ccc(N/N=C/c2ccc(OC(=O)c3ccccc3Cl)cc2)cc1 | 91* | 90* | -2 | 47 | -22 | 76* | 96* | 98* | 45 | 7
O=C(CSc1nc2ccccc2c(=O)n1Cc1ccccc1)Nc1ccc(Br)cc1C(=O)O | 9 | -2 | 0 | 0 | 4 | · | · | · | · | ·
C(=N\N=C\c1cccs1)/c1cccs1 | 57* | 40 | 2 | 52* | 21 | 28 | 61* | 87* | 62* | 38
COc1ccccc1CN(C)C[C@@H]1OCc2cnnn2CCCC(=O)N([C@H](C)CO)C[C@H]1C | · | · | 0 | · | 4 | · | · | · | · | ·
O=C(NCCN1CCOCC1)C1CCC(CNS(=O)(=O)c2ccc(Cl)cc2)CC1 (centres undefined) | 10 | -52 | 3 | 60* | 7 | 1 | -2 | -3 | -3 | -2
Cc1nnc(N/N=C/c2cc([N+](=O)[O-])c(N3CCC(C)CC3)cc2N2CCC(C)CC2)n1N | 17 | -3 | 0 | 4 | 34 | · | · | · | · | ·

From PubChem
